# Columns and labels:
# [1] = molecular target: Substance-P receptor (Cavia porcellus) (UniProt P30547); assay: In vitro inhibition of substance P induced contractions of the guinea pig ileum at 10 uM.; type: tissue-based
# Method in brief: (§1)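 Agonist (SP or SP(6-11)-hexapeptide) dose-response curves on a 3-min cycle with 1-min contact, then washout. Dose ratio = agonist EC50 with antagonist / EC50 alone. At least two preparations per compound; ratios below 2 taken as insignificant.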
# [2] = molecular target: Substance-P receptor (Rattus norvegicus) (UniProt P14600); assay: Antagonistic activity against Substance P(6-11) receptor in rat spinal cord at concentration of 25 uM.
# Sequence of Substance-P receptor (Rattus norvegicus) (P14600 whole entry, looked up): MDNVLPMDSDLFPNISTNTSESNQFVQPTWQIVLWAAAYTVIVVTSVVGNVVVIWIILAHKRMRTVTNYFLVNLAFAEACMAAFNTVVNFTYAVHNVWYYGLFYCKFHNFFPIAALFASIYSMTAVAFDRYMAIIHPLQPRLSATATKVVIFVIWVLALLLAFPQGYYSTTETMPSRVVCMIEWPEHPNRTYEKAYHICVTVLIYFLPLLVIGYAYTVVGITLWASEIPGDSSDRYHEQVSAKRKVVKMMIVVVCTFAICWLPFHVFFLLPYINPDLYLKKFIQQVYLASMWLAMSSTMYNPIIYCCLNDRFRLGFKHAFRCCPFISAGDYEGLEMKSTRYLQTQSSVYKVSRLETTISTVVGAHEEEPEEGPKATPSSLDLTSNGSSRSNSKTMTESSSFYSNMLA
# [3] = molecular target: Substance-P receptor (Rattus norvegicus) (UniProt P14600); assay: Antagonistic activity against Substance P(6-11) receptor in rat spinal cord at concentration of 50 uM.
# [4] = test system: muscarinic acetylcholine receptor (Rattus norvegicus); assay: Antagonistic activity against Carbachol receptor in rat spinal cord at concentration of 10 uM.
# [5] = molecular target: Metabotropic glutamate receptor 3 (Rattus norvegicus) (UniProt P31422); assay: Antagonistic activity against Glutamate receptor in rat spinal cord at concentration of 25 uM.; type: functional, tissue-based
# Sequence of Metabotropic glutamate receptor 3 (Rattus norvegicus) (P31422 23-879 limits assumed): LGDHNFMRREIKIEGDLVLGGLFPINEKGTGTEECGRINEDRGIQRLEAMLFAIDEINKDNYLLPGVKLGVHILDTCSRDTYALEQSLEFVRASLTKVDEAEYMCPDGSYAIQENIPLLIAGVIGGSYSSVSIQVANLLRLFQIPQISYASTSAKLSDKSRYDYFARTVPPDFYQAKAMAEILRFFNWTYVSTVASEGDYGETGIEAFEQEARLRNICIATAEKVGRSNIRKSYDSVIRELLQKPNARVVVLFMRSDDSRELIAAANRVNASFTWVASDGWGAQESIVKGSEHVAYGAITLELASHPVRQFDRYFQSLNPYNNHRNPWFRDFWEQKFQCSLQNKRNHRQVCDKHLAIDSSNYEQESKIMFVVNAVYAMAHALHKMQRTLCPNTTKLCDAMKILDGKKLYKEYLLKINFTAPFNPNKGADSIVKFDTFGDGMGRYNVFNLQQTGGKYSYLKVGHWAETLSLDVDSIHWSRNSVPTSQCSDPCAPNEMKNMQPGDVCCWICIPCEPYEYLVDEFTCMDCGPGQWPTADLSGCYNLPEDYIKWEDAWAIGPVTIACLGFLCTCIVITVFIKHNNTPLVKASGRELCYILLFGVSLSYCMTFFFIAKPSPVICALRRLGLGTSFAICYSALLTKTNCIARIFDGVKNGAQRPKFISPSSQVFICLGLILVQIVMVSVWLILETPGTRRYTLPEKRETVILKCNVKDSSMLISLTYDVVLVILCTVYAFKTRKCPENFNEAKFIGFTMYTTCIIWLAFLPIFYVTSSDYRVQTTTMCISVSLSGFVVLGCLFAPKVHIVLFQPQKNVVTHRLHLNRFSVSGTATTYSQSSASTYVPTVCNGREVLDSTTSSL
# Method in brief: (§2)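 Neonatal rat spinal cord, hemisected sagittally, superfused at 1 mL/min with oxygenated Krebs-Henseleit medium containing 0.5% urethane at room temperature. Agonists were given in 2-mL doses in the superfusate. Antagonist was superfused continuously for at least 15 min before agonist retesting. Read-out was ventral root depolarization (DC potential, ventral root vs cord body), measured as amplitude and area of response.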
# [6] = molecular target: Substance-P receptor (Rattus norvegicus) (UniProt P14600); assay: Antagonistic activity against Substance P(6-11) receptor in rat spinal cord at concentration of 10 uM.
# [7] = molecular target: Substance-P receptor (Rattus norvegicus) (UniProt P14600); assay: Antagonistic activity against Substance P receptor in rat spinal cord at concentration of 10 uM.
# [8] = molecular target: Metabotropic glutamate receptor 3 (Rattus norvegicus) (UniProt P31422); assay: Antagonistic activity against Glutamate receptor in rat spinal cord at concentration of 10 uM.; type: functional, tissue-based; method in brief: as §2
# [9] = test system: muscarinic acetylcholine receptor (Rattus norvegicus); assay: Antagonistic activity against Carbachol receptor in rat spinal cord at concentration of 50 uM.
# [10] = molecular target: Substance-P receptor (Rattus norvegicus) (UniProt P14600); assay: Antagonistic activity against Substance P receptor in rat spinal cord at concentration of 25 uM.
# [11] = molecular target: Substance-P receptor (Cavia porcellus) (UniProt P30547); assay: Antagonistic activity against Substance P receptor in guinea pig ileum at concentration of 1 uM.; type: functional, tissue-based
# Method in brief: (§3)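 Distal ileum from Dunkin-Hartley guinea pigs (300-350 g, both sexes), held in a 5-mL bath of Krebs solution at 37 °C gassed with 95% O2/5% CO2. Agonist dose-response curves ran on a 3-min cycle with 1-min contact, then washout. Dose ratio = agonist EC50 with antagonist / EC50 alone. At least two preparations per compound; ratios below two were taken as insignificant.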
# [12] = molecular target: Substance-P receptor (Rattus norvegicus) (UniProt P14600); assay: Antagonistic activity against Substance P receptor in rat spinal cord at concentration of 20 uM.
# [13] = molecular target: Substance-P receptor (Cavia porcellus) (UniProt P30547); assay: Antagonistic activity against Substance P(6-11) receptor in guinea pig ileum at concentration of 1 uM.; type: functional, tissue-based; method in brief: as §3
# [14] = molecular target: Metabotropic glutamate receptor 3 (Rattus norvegicus) (UniProt P31422); assay: Antagonistic activity against Glutamate receptor in rat spinal cord at concentration of 20 uM.; type: functional, tissue-based; method in brief: as §2
# [15] = molecular target: Substance-P receptor (Rattus norvegicus) (UniProt P14600); assay: Antagonistic activity against Substance P(6-11) receptor in rat spinal cord at concentration of 20 uM.
# [16] = molecular target: Substance-P receptor (Cavia porcellus) (UniProt P30547); assay: In vitro inhibition of substance P (6-11) hexapeptide induced contractions of the guinea pig ileum at 5 uM.; type: tissue-based; method in brief: as §1
# [17] = molecular target: Substance-P receptor (Cavia porcellus) (UniProt P30547); assay: In vitro inhibition of substance P induced contractions of the guinea pig ileum at 5 uM.; type: tissue-based; method in brief: as §1
# [18] = molecular target: Metabotropic glutamate receptor 3 (Rattus norvegicus) (UniProt P31422); assay: Antagonistic activity against Glutamate receptor in rat spinal cord at concentration of 50 uM.; type: functional, tissue-based; method in brief: as §2
# [19] = molecular target: Substance-P receptor (Rattus norvegicus) (UniProt P14600); assay: Antagonistic activity against Substance P receptor in rat spinal cord at concentration of 50 uM.
# Substance-P receptor = Substance-P receptor (Rattus norvegicus, UniProt P14600); assay: Histamine releasing activity of Substance P from isolated rat peritoneal mast cells; type: functional
# Sequence of Substance-P receptor (P14600 whole entry): as the sequence (P14600 whole entry, looked up) above
# Method in brief: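 Histamine release from isolated rat peritoneal mast cells, method of Fretwell et al. Dose-response curves were built over a range of concentrations, and EC50 values were calculated from the curves.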
# [20] = molecular target: Metabotropic glutamate receptor 3 (Rattus norvegicus) (UniProt P31422); assay: Antagonistic activity against Glutamate receptor in rat spinal cord at concentration of 0.5 uM.; type: functional, tissue-based; method in brief: as §2
# [21] = molecular target: Metabotropic glutamate receptor 3 (Rattus norvegicus) (UniProt P31422); assay: Antagonistic activity against Glutamate receptor in rat spinal cord at concentration of 5.0 uM.; type: functional, tissue-based; method in brief: as §2
# [22] = molecular target: Metabotropic glutamate receptor 3 (Rattus norvegicus) (UniProt P31422); assay: Antagonistic activity against Glutamate receptor in rat spinal cord at concentration of 10.0 uM.; type: functional, tissue-based; method in brief: as §2
# [23] = molecular target: Metabotropic glutamate receptor 3 (Rattus norvegicus) (UniProt P31422); assay: Antagonistic activity against Glutamate receptor in rat spinal cord at concentration of 1.0 uM.; type: functional, tissue-based; method in brief: as §2
# [24] = molecular target: Substance-P receptor (Cavia porcellus) (UniProt P30547); assay: Antagonistic activity against Substance P(6-11) receptor in guinea pig ileum at concentration of 0.5 uM.; type: functional, tissue-based; method in brief: as §3
# [25] = molecular target: Substance-P receptor (Cavia porcellus) (UniProt P30547); assay: Antagonistic activity against Substance P(6-11) receptor in guinea pig ileum at concentration of 1.0 uM.; type: functional, tissue-based; method in brief: as §3
# [26] = molecular target: Substance-P receptor (Cavia porcellus) (UniProt P30547); assay: Antagonistic activity against Substance P receptor in guinea pig ileum at concentration of 1.0 uM.; type: functional, tissue-based; method in brief: as §3
# [27] = molecular target: Substance-P receptor (Cavia porcellus) (UniProt P30547); assay: Antagonistic activity against Substance P receptor in guinea pig ileum at concentration of 0.5 uM.; type: functional, tissue-based; method in brief: as §3
# [28] = molecular target: Metabotropic glutamate receptor 3 (Rattus norvegicus) (UniProt P31422); assay: Antagonistic activity against Glutamate receptor in rat spinal cord at concentration of 50.0 uM.; type: functional, tissue-based; method in brief: as §2
# [29] = molecular target: Substance-P receptor (Cavia porcellus) (UniProt P30547); assay: (§4) Antagonistic activity against Substance P receptor in guinea pig ileum at concentration of 5.0 uM.; type: functional, tissue-based; method in brief: as §3
# [30] = molecular target: Substance-P receptor (Cavia porcellus) (UniProt P30547); assay: as §4; type: functional, tissue-based; method in brief: as §3; remark: listed apart in the source
# [31] = molecular target: Substance-P receptor (Cavia porcellus) (UniProt P30547); assay: (§5) Antagonistic activity against Substance P receptor in guinea pig ileum at concentration of 10.0 uM.; type: functional, tissue-based; method in brief: as §3
# [32] = molecular target: Substance-P receptor (Cavia porcellus) (UniProt P30547); assay: as §5; type: functional, tissue-based; method in brief: as §3; remark: listed apart in the source
# [33] = molecular target: Metabotropic glutamate receptor 3 (Rattus norvegicus) (UniProt P31422); assay: Antagonistic activity against Glutamate receptor in rat spinal cord at concentration of 5 uM.; type: functional, tissue-based; method in brief: as §2
# [34] = molecular target: Substance-P receptor (Cavia porcellus) (UniProt P30547); assay: In vitro inhibition of substance P (6-11) hexapeptide induced contractions of the guinea pig ileum at 10 uM.; type: tissue-based; method in brief: as §1
# Sequence of Substance-P receptor (Cavia porcellus) (P30547 whole entry): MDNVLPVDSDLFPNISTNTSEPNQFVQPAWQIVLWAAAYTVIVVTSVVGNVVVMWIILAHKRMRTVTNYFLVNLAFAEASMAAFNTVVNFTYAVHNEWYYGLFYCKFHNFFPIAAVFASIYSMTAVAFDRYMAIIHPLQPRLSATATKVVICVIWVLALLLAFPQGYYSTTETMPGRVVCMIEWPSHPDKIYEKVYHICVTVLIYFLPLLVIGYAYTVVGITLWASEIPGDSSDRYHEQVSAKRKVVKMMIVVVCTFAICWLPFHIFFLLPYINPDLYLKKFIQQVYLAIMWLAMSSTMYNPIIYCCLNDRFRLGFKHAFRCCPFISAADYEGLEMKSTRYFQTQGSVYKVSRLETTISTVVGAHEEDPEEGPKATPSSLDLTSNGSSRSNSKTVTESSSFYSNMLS
smiles,measurement,setting,value
COC(=O)[C@@H](CCSC)NC(=O)[C@H](CC(C)C)NC(=O)CNC(=O)[C@@H](Cc1c[nH]c2ccccc12)NC(=O)[C@@H](Cc1c[nH]c2ccccc12)NC(=O)[C@H](CCC(N)=O)NC(=O)[C@H](CCC(N)=O)NC(=O)[C@@H]1CCCN1C(=O)[C@H](CCCCNC(=O)OCc1ccccc1)NC(=O)[C@@H]1CCCN1C(=O)[C@H](CCCN=C(N)N)NC(=O)OCc1ccccc1,Activity,[1],10.5 dose ratio
same,Change in amplitude response,[2],-77%
same,Change in amplitude response,[3],-75%
same,Change in amplitude response,[4],-6%
same,Change in amplitude response,[5],-13%
same,Change in amplitude response,[6],-33%
same,Change in amplitude response,[7],19%
same,Change in amplitude response,[8],-3%
same,Change in amplitude response,[9],-24%
same,Change in amplitude response,[10],18%
COC(=O)[C@H](CCSC)NC(=O)[C@H](CC(C)C)NC(=O)[C@@H](Cc1c[nH]c2ccccc12)NC(=O)[C@H](Cc1ccccc1)NC(=O)[C@@H](Cc1ccccc1)NC(=O)[C@H](CCCN=C(N)N)NC(=O)[C@H](CC(N)=O)NC(=O)[C@@H]1CCCN1C(=O)[C@H](CCCCNC(=O)OCc1ccccc1)NC(=O)[C@@H]1CCCN1C(=O)[C@H](CCCN=C(N)N)NC(=O)OC(C)(C)C,Activity,[11],3.1 dose ratio
same,Change in amplitude response,[12],17%
same,Activity,[13],3.1 dose ratio
same,Change in amplitude response,[14],-9%
same,Change in amplitude response,[15],-85%
same,Activity,[16],5.1 dose ratio
same,Activity,[17],2.8 dose ratio
COC(=O)[C@H](CCSC)NC(=O)[C@H](CC(C)C)NC(=O)[C@@H](Cc1c[nH]c2ccccc12)NC(=O)[C@H](Cc1ccccc1)NC(=O)[C@@H](Cc1ccccc1)NC(=O)[C@H](CCCN=C(N)N)NC(=O)[C@H](CC(N)=O)NC(=O)OC(C)(C)C,Activity,[11],< 2 dose ratio
same,Change in amplitude response,[3],-79%
same,Change in amplitude response,[4],-26%
same,Change in amplitude response,[18],11%
same,Activity,[13],4.4 dose ratio
same,Change in amplitude response,[6],-56%
same,Change in amplitude response,[19],-17%
same,Change in amplitude response,[7],15%
same,Change in amplitude response,[8],-3%
same,Change in amplitude response,[9],-40%
same,Activity,[16],16 dose ratio
same,IC50,Substance-P receptor,500 µM
same,Activity,[17],2.1 dose ratio
COC(=O)[C@@H](CCSC)NC(=O)[C@H](CC(C)C)N(C)C(=O)CN(C)C(=O)[C@H](Cc1ccccc1)NC(=O)[C@@H](Cc1ccccc1)NC(=O)[C@H](CCC(N)=O)NC(=O)[C@H](CCC(N)=O)NC(=O)C1CCCN1C(=O)[C@H](CCCCNC(=O)OCc1ccccc1)NC(=O)C1CCCN1C(=O)[C@H](CCCN=C(N)N)NC(=O)OCc1ccccc1 (stereo in doubt),Change in amplitude response,[20],6%
same,Change in amplitude response,[21],0%
same,Change in amplitude response,[22],-35%
same,Change in amplitude response,[23],0%
COC(=O)[C@@H](CCSC)NC(=O)[C@@H](CC(C)C)SCCNC(=O)[C@@H](Cc1ccccc1)NC(=O)[C@H](Cc1ccccc1)NC(=O)[C@H](CCC(N)=O)NC(=O)[C@H](CCC(N)=O)NC(=O)[C@H]1CCCN1C(=O)[C@H](CCCCNC(=O)OCc1ccccc1)NC(=O)[C@H]1CCCN1C(=O)[C@H](CCCN=C(N)N)NC(=O)OCc1ccccc1,Activity,[24],4.2 dose ratio
same,Change in amplitude response,[20],-7%
same,Activity,[25],20.1 dose ratio
same,Change in amplitude response,[21],-23%
same,Activity,[26],3.4 dose ratio
same,Activity,[27],2.4 dose ratio
same,Change in amplitude response,[28],-25%
same,Change in amplitude response,[22],-31%
same,Change in amplitude response,[23],-12%
same,Activity,[29],38 dose ratio
same,Activity,[30],38 dose ratio
same,Activity,[31],52 dose ratio
same,Activity,[32],52 dose ratio
COC(=O)[C@@H](CCSC)NC(=O)[C@H](CC(C)C)NC(=O)CN(C)C(=O)[C@H](Cc1ccccc1)NC(=O)[C@@H](Cc1ccccc1)NC(=O)[C@H](CCC(N)=O)NC(=O)[C@H](CCC(N)=O)NC(=O)C1CCCN1C(=O)[C@H](CCCCNC(=O)OCc1ccccc1)NC(=O)C1CCCN1C(=O)[C@H](CCCN=C(N)N)NC(=O)OCc1ccccc1 (stereo in doubt),Change in amplitude response,[18],-36%
same,Change in amplitude response,[5],-24%
same,Change in amplitude response,[33],-15%
COC(=O)[C@@H](CCSC)NC(=O)[C@H](CC(C)C)SCCNC(=O)[C@@H](Cc1ccccc1)NC(=O)[C@H](Cc1ccccc1)NC(=O)[C@H](CCC(N)=O)NC(=O)[C@H](CCC(N)=O)NC(=O)[C@H]1CCCN1C(=O)[C@H](CCCCNC(=O)OCc1ccccc1)NC(=O)[C@H]1CCCN1C(=O)[C@H](CCCN=C(N)N)NC(=O)OCc1ccccc1,Activity,[1],15.2 dose ratio
same,Change in amplitude response,[18],-5%
same,Change in amplitude response,[33],5%
same,Activity,[16],21.6 dose ratio
same,Activity,[17],4.5 dose ratio
same,Activity,[34],49.3 dose ratio
COC(=O)[C@@H](CCSC)NC(=O)[C@H](CC(C)C)NC(=O)CN(C)C(=O)[C@H](Cc1ccccc1)NC(=O)[C@@H](Cc1ccccc1)NC(=O)[C@H](CCC(N)=O)NC(=O)[C@H](CCC(N)=O)NC(=O)C1CCCN1C(=O)OC(C)(C)C (stereo in doubt),Activity,[1],< 2 dose ratio
same,Change in amplitude response,[2],-29%
same,Change in amplitude response,[3],-57%
same,Change in amplitude response,[18],-4%
same,Change in amplitude response,[19],-12%
same,Change in amplitude response,[10],7%
same,Activity,[16],< 2 dose ratio
same,Activity,[17],< 2 dose ratio
same,Activity,[34],< 2 dose ratio

# From ChEMBL document CHEMBL1123302, “Antagonists of substance P. Further modifications of substance P antagonists obtained by replacing either positions 7, 9 or 7, 8 and 11 of SP with D-amino acid residues” (J Med Chem, 1986)
